Data reported in ChEMBL document CHEMBL1212872, “Dual inhibitors of inosine monophosphate dehydrogenase and histone deacetylase based on a cinnamic hydroxamic acid core structure” (Bioorg Med Chem, 2010).

Assays:
[1] = molecular target: Inosine-5'-monophosphate dehydrogenase 2 (Homo sapiens, UniProt P12268); assay: Inhibition of human IMPDH2; conditions: read-out: Ki(app)
Summary of the method: (§1)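 Run in duplicate with IMPDH1 at 150 nM or IMPDH2 at 50 nM, across a range of inhibitor concentrations. Buffer: 50 mM Tris pH 8.0, 100 mM KCl, 1 mM DTT, with 100 µM IMP and 100 µM NAD, at 25 °C. NADH formation followed at 340 nm. IC50 from a variable-slope sigmoidal fit of steady-state velocities; apparent Ki from the Morrison equation.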

[2] = Inhibition of nuclear extract HDAC
Summary of the method: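 HDAC nuclear extract tested with a commercial HDAC activity/inhibitor screening kit per its protocol. Inhibitors were dissolved in DMSO or methanol. IC50 from a variable-slope sigmoidal fit of end-point fractional fluorescence. Autofluorescence corrected using a compound concentration curve run under background-well conditions.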

[3] = molecular target: Inosine-5'-monophosphate dehydrogenase 1 (Homo sapiens, UniProt P20839); assay: Inhibition of human IMPDH1; conditions: read-out: Ki(app); summary of the method: as §1
[4] = tested on: K562; assay: Antiproliferative activity against human K562 cells after 72 hrs by MTS assay; type: functional, cell-based; conditions: K562, 72 h

Chain of Inosine-5'-monophosphate dehydrogenase 1 (P20839 whole entry): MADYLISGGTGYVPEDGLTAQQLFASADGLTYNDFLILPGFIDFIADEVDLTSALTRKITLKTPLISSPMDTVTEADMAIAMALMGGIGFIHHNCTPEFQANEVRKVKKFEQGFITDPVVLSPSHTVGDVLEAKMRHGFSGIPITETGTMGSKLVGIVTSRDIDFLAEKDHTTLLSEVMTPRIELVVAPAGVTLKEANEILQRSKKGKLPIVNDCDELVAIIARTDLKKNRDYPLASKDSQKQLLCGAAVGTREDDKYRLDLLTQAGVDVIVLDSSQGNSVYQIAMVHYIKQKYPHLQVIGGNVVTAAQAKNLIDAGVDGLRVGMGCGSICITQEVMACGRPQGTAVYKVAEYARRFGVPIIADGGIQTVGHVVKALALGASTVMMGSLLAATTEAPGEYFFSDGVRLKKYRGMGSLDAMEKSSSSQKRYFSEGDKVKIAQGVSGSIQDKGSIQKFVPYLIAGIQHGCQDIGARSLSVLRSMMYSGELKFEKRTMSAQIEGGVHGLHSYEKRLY

| Compound | Ki [1] | IC50 [2] | Ki [3] | IC50 [4] |
| --- | --- | --- | --- | --- |
| COc1cc(NC(=O)NCc2ccc(/C=C/C(=O)NO)cc2)ccc1-c1cnco1 | 1.2 µM | 0.026 µM | 7.8 µM | 3.5 µM |
| COc1cc(NC(=O)NCc2cccc(/C=C/C(=O)NO)c2)ccc1-c1cnco1 | 0.34 µM | 0.83 µM | 2.3 µM | 18 µM |
| COc1cc(NC(=O)NCc2ccc(/C=C/C(=O)NO)cc2)ccc1C#N | 11 µM | 0.036 µM | > 100 µM |  |
| COc1cc(NC(=O)NCc2cccc(/C=C/C(=O)NO)c2)ccc1C#N | 2.6 µM | 0.64 µM | 44 µM | 28 µM |
| COc1cc(NC(=O)C(=O)NCc2ccc(/C=C/C(=O)NO)cc2)ccc1-c1cnco1 | 1.4 µM | 0.23 µM | 17 µM | 5.3 µM |
| COc1cc(NC(=O)Nc2ccc(/C=C/C(=O)NO)cc2)ccc1-c1cnco1 | 0.25 µM | 0.55 µM | 0.3 µM | 4.9 µM |
| COc1cc(NC(=O)Nc2ccc(/C=C/C(=O)NO)cc2)ccc1C#N | 0.23 µM | 0.63 µM | 1.2 µM | 4 µM |
| COc1cc(NC(=O)Nc2cccc(/C=C/C(=O)NO)c2)ccc1C#N | 1.2 µM | 3.4 µM | 8.2 µM | 38 µM |

Continued by falling Ki [1], values first:

| Ki [1] | IC50 [2] | Ki [3] | IC50 [4] | Compound |
| --- | --- | --- | --- | --- |
| 1.8 µM | 17 µM | 7.1 µM | 72 µM | COc1cc(NC(=O)C(=O)Nc2ccc(/C=C/C(=O)NO)cc2)ccc1-c1cnco1 |
| 1.5 µM | 0.89 µM | 4.4 µM | > 100 µM | COc1cc(NC(=O)C(=O)NCc2cccc(/C=C/C(=O)NO)c2)ccc1-c1cnco1 |
| 0.2 µM | 1.8 µM | 0.46 µM | 28 µM | COc1cc(NC(=O)C(=O)Nc2cccc(/C=C/C(=O)NO)c2)ccc1-c1cnco1 |
| 0.12 µM | 3 µM | 0.58 µM | > 100 µM | COc1cc(NC(=O)Nc2cccc(/C=C/C(=O)NO)c2)ccc1-c1cnco1 |
